# Experiment: Toxicity liver stage against HepG2, at 10uM
# Assay type: cell-based
# Set-up: test concentration 10 uM, cell line HepG2-A16-CD81EGFP
# Conditions: human, HepG2-A16-CD81EGFP cells; read-out: INHIBITION
# Procedure, shortened: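 Uninfected HepG2-A16-CD81EGFP cells, 3 × 10^3 per well, 1536-well, plated on prespotted compound at 10 μM final, parasite-free screening media added to match infected plates; puromycin 10 μM positive, DMSO 0.5% negative; run in parallel with 48 h PbLuc assay at 37 °C, 5% CO2; viability by CellTiter-Glo luminescence, normalized to controls.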
row,SMILES,cytotoxicity at 10 µM [%]
1,COc1ccc2oc(C(C)NC(=O)NC3CCN(C)CC3)c(C)c2c1 (stereo unspecified),2.62
2,Cc1ccc(CNC2(Cc3cc(C(C)(C)O)on3)COC2)o1,-1.18
3,Cc1ccc(-n2nc(C)c3c(C)cc(OCC(=O)NC(C)C)nc32)cc1,-3.61
4,COc1c(C(=O)N2CCOCC2)cnc2c1c(C)nn2C,1.64
5,CNC(=O)CN1C(=O)CCC12CCCN(CCc1ccccc1)C2 (stereo unspecified),1.35
6,CC(=O)N1CCCC2(CCN(c3ccccc3)C2=O)C1 (stereo unspecified),1.91
7,Cc1cc(C(=O)N2CC[C@@H](O)[C@@H]2Cc2ccccc2)no1,-1.36
8,CS(=O)(=O)N1CCCC12CCCN(c1nccs1)C2 (stereo unspecified),4.92
9,Cc1noc([C@]23COC[C@H]2CN(S(=O)(=O)C2CC2)C3)n1,8.1
10,CCN1CCC2(COCc3c(C)nc(N(C)C)nc32)C1 (stereo unspecified),5.76
11,CCn1c(SCC(=O)N2CCOCC2)nc2cc(C)[nH]c2c1=O,7.72
12,COCCNC(=O)Cn1c(-c2ccc(Cl)cc2)nc(C)c(CCO)c1=O,-13.1
13,CCc1cnc2c(c1NCc1ccncc1)c(=O)n(C)c(=O)n2C,-12.1
14,Cc1ccc(N2CCN(C(=O)COc3ccccc3)CC2)nn1,-14.6
15,Fc1cccc(Cl)c1CNCCCOc1ccccn1,-3.33
16,CCCC(=O)NCCCn1ncc2c(C)cccc21,8.6
17,CC(C)CNC(=O)c1nnsc1-c1ccccc1,10.3
18,CC1(C)CC(=O)N(CC(=O)Nc2ccon2)c2ccccc21,-3.43
19,COc1ccc(C2CN(c3cc(C)ncn3)CCN2C(C)=O)cc1 (stereo unspecified),0.23
20,COCC(=O)N1CCCC1(C(=O)N(C)C)c1cnccn1 (stereo unspecified),3.96
21,COCCC(=O)NCCc1nc(N(C)C)ncc1-c1ccncc1,1.68
22,COc1ccc(CN(C)[C@@H]2CN(S(=O)(=O)C(C)C)C[C@H]2O)cc1,0.465
23,CNC(=O)c1ccc(C2CN(Cc3ccc(F)cc3)CCO2)nc1 (stereo unspecified),-0.378

row,SMILES,cytotoxicity at 10 µM [%]
1,CC(C)c1nc(O)c2nnn(C[C@H]3CCCN(Cc4cccs4)C3)c2n1,10.8
2,COc1ccc(N2CCN(C(=O)OC(C)(C)C)C(C(=O)O)C2)cc1 (stereo unspecified),-0.318
3,CC(=O)N1CCC(c2ccnc(Nc3cc(C(F)(F)F)ccn3)n2)C1 (stereo unspecified),11
4,CC1(C(=O)N2CCOCC2)CN(Cc2cccnc2)CCO1 (stereo unspecified),-9
5,Cc1c(C(=O)N2CCCC(n3nnc4cc(F)ccc43)C2)cnn1C (stereo unspecified),-18.3
6,Cc1cn[nH]c1C1CCCCN1C(=O)CCc1ccc(F)cc1 (stereo unspecified),1.52
7,COC(=O)CC(NC(=O)c1cccc(N2CCCC2=O)c1)C(=O)OC (stereo unspecified),-55.6
8,CC1CCN(C(=O)c2cn(-c3ccc(C(F)(F)F)cn3)nn2)CC1,-53.1
9,COc1ccc(F)cc1Cn1nc(C(N)=O)ccc1=O,-2.52
10,CC(C)Cn1ccnc1CNC(=O)NC(C)(C)c1nccs1,-5.66
11,COC(=O)c1ccc2c(c1)CCCN2S(=O)(=O)c1cn(C)c(C)n1,3.94
12,Cc1ccc(NC(=O)NCC2CCS(=O)(=O)C2)cc1Cl (stereo unspecified),6.93
13,COCCS(=O)(=O)NCc1ccc(N(C)C)c(C)c1,-8.35
14,CC(C)c1csc(C(=O)N(C)c2ccc(Br)cn2)n1,3.33
15,Cc1oc(CNC(=O)Cc2ccc3ccccc3c2)cc1C(=O)O,3.63
16,CC(C#N)(NC(=O)c1ccc(C#N)cc1)C1CC1 (stereo unspecified),-3.67
17,Cn1cc(C(=O)N2CCCC2c2ccc3c(c2)OCO3)ccc1=O (stereo unspecified),-14.8
18,Cn1c(NCCN2CCCCCC2)c(C#N)c(=O)n(C)c1=O,0.0687
19,CCn1cc(S(=O)(=O)NCC(OC)c2ccccc2)cn1 (stereo unspecified),1.64
20,Fc1cccnc1N1CCCC(c2nccs2)C1 (stereo unspecified),1.48
21,Cc1ccc(NC(=O)Cc2c(C)nc3c(c2C)c(=O)[nH]n3C)cc1F,6.87
22,Cc1oc2nc[nH]c(=O)c2c1C(=O)N1CCCC(n2cccn2)C1 (stereo unspecified),-0.513
23,O=C(C1CCCOC1)N1CCCCc2ccccc21 (stereo unspecified),-5.51

row,SMILES,cytotoxicity at 10 µM [%]
1,CCC(CC)(CNC(=O)NC1CCCC1(C)C)S(C)(=O)=O (stereo unspecified),9.18
2,NC(=O)N1CCCN(CCc2nc(-c3cccc(Cl)c3)no2)CC1,14.8
3,O=C(NCc1cccnc1N1CCCCC1)c1ccc2cc[nH]c2c1,4.1
4,CCOC(C)c1noc(CN(C)C(=O)c2cc3ccccn3c2)n1 (stereo unspecified),7.17
5,CS(=O)(=O)c1nnc(NC(=O)CCc2cccs2)[nH]1,8.91
6,CN(C)C(=O)CN(C)C(=O)c1cnc(Cc2ccc(F)cc2)s1,8.66
7,COc1cccc(CN(C)C(=O)Nc2ccc3c(c2)OCCO3)c1,-0.627
8,Cc1csc(N2CCN(Cc3ccccn3)CC2C)n1 (stereo unspecified),-8.84
9,Cc1cc(C)n(CC2CCCN2C(=O)c2ccc3[nH]nnc3c2)n1 (stereo unspecified),-13.1
10,C[C@H](NS(C)(=O)=O)C(=O)NCc1cc(-c2ccco2)n[nH]1,-8.27
11,CC(C)CNc1nccc(-c2cnc3sc(Cl)cn3c2=O)n1,-0.723
12,CSc1ccccc1C(=O)N(C)C1CCCN(CCc2ccccc2)C1 (stereo unspecified),-8.52
13,CCn1cc(CN2CCC3(CC2)c2ccccc2CC3O)cn1 (stereo unspecified),5.54
14,O=C(c1ccoc1)N1CCCN(C(=O)c2ccc(C3CCCN3)s2)CC1 (stereo unspecified),1.27
15,Cc1ccc(N2CCN(C(=O)CCc3ccc(O)cc3)CC2=O)cc1,-2.36
16,COc1cc(N2CCCC(c3nccn3Cc3cccnc3)C2)ncn1 (stereo unspecified),-1.86
17,Cc1[nH]ccc1C(=O)N1CCCC(c2ccc(C(=O)O)cc2)C1 (stereo unspecified),-0.591
18,O=C(NC[C@@H]1CCCO1)c1ccc(S(=O)(=O)N[C@@H]2CCNC2)cc1,-42.2
19,Cc1nc2c(c(=O)n1C)CN(C(=O)C1CCCN(CC(N)=O)C1)C2 (stereo unspecified),-6
20,O=C1NCC2(CCCN(c3ncnc4c3CCC4)CC2)O1 (stereo unspecified),-0.718
21,Cc1ncsc1CCN(C)C(=O)c1ncccc1O,-5.43
22,CCCS(=O)(=O)N1CCCC(c2cccc(C(=O)O)c2)C1 (stereo unspecified),6.09
23,O=C(CCCc1cn[nH]c1)N1C[C@@H](CN2CCOCC2)[C@@H](CO)C1,-15.8

row,SMILES,cytotoxicity at 10 µM [%]
1,Cc1cccc(Cn2cc(C)c(N)n2)c1,-4.14
2,CNc1cncc(C2CCCN2Cc2c[nH]cn2)n1 (stereo unspecified),0.192
3,CC(=O)N(Cc1ncc(C(C)C)o1)C1CCN(Cc2cc(C)on2)C1 (stereo unspecified),-6.78
4,Cc1ccc(-n2ncc(C(=O)N3CCCC3c3cnn(C)c3)c2C)cc1 (stereo unspecified),-7.79
5,CC(C)CC(=O)NS(=O)(=O)c1ccc(C#N)cc1C(F)(F)F,-8.64
6,CC(C(=O)Nc1ccc(N2CCCCC2)nc1)n1ccnc1 (stereo unspecified),-29.8
7,O=C(NCCNc1ncccn1)C1CC(=O)N(Cc2ccco2)C1 (stereo unspecified),-8.78
8,O=C(NCCCn1nc2ccccn2c1=O)Nc1ccccc1,-13.6
9,Cn1nc2c(cc1=O)CN(Cc1coc(-c3ccccc3)n1)CC2,-4.5
10,CC(C)n1cnnc1C1CCCN(C(=O)COCc2ccccc2)C1 (stereo unspecified),-20.3
11,C1CC(c2noc(C3CC3)n2)N(Cc2nc(C3CC3)no2)C1 (stereo unspecified),-12.8
12,COc1c(C)cnc(CN(C)C(=O)c2ccccc2F)c1C,-9.11
13,Cc1nn(C)c(C)c1C1COCCN1C(=O)c1cnc(N)c(Cl)c1 (stereo unspecified),-8.21
14,Cc1cnn(CCNCCCOc2ccccc2)c1,-11.8
15,COc1ccc(C(=O)NS(=O)(=O)c2ccc(C#N)cc2C(F)(F)F)cc1,-10.5
16,Nc1cc2c(nn1)CCN(C(=O)CC1CCCC1)C2,-6.31
17,CC(NC(=O)c1cccs1)C(=O)NCc1cccnc1N1CCCCC1 (stereo unspecified),-8.57
18,O=C(NCc1cc[nH]n1)NCC(O)c1ccc(F)cc1F (stereo unspecified),1.78
19,CC(=O)N1CCCN(C(=O)NCCc2cc(Cl)cc(Cl)c2)CC1,4.55
20,Cc1ccc(N2CCCC(NCC(=O)Nc3cc(C)no3)C2)nn1 (stereo unspecified),3.61
21,CCNC(c1cccnc1)c1cc(C)cc(C)c1 (stereo unspecified),2.77
22,O=C(CCc1ccccc1)N1CCC(N2CCNC2=O)CC1,5.49
23,CC(C)c1ccsc1C(=O)N1CCCN(Cc2cscn2)CC1,4.07

row,SMILES,cytotoxicity at 10 µM [%]
1,CC(=O)N1CCN(Cc2nccs2)CC2(CC(=O)N(C)C2)C1 (stereo unspecified),3.03
2,c1ccc(CN2CCCn3nnc(Cn4cccc4)c3C2)nc1,8.37
3,O=C(CN1CC(c2nc(Cc3ccccc3)no2)C1)NCC1CCCO1 (stereo unspecified),-6.06
4,CC(C)NC(=O)[C@@H]1CCO[C@@H]2CCN(c3ncccn3)C[C@@H]21,7.92
5,c1csc(CN2CCc3onc(Cn4cccc4)c3C2)c1,6.59
6,COc1cccc(CN2CCc3nc(C(N)=O)sc3CC2)c1,-3.79
7,COCCN1CCO[C@@H]2CN(Cc3ccccc3OC)C[C@@H]2C1,-2.48
8,O=C(O)CN1CCC(C(F)(F)F)CC1,17.2
9,CN(C)C(=O)N1CC[C@H]2[C@H]1CCN2c1nncs1,-1.19
10,CCN1CCOCC12CCN(c1ccc(C#N)cc1)CC2,-6.93
11,O=S(=O)(c1ccc(F)cc1)N1CC[C@H]2[C@H]1CCN2c1ncccn1,-2.85
12,Cc1cnc(N2CCN(C)c3ncccc3C2)nc1,-5.86
13,O=C(c1c[nH]cn1)N1CCC(F)(F)C2(CCN(c3ncccn3)C2)C1 (stereo unspecified),9.76
14,CC(C)NC(=O)N1CCOC2(CCCN(c3ncccc3F)C2)C1 (stereo unspecified),-4.45
15,CNC(=O)CNC1CC2(CCN(c3ncccn3)CC2)c2ccccc21 (stereo unspecified),4.68
16,COCC1Cn2nnc(-c3cnn(C)c3)c2CN1Cc1cccs1 (stereo unspecified),6.24
17,CCOCC(=O)N1Cc2[nH]nc(COCC3CC3)c2C1,9.29
18,Cc1cnc(N2CC[C@H]3[C@@H]2CCC(=O)N3c2ccccc2)nc1,4.15
19,CC(C)CN1C[C@@H]2C[C@H](C(=O)Nc3cccnc3)[C@H](C1)O2,7.8

# From ChEMBL document CHEMBL4513216, “Probing the Open Global Health Chemical Diversity Library for Multistage-Active Starting Points for Next-Generation Antimalarials” (ACS Infect Dis, 2020)
